Results: ChEMBL document CHEMBL1132256, “Structure-activity relationships for substituted bis(acridine-4-carboxamides): a new class of anticancer agents” (J Med Chem, 1999)

Each compound was assayed on Lewis lung carcinoma cell line (assay: Inhibitory activity of tested against Murine Lewis lung carcinoma). Conditions: Mus musculus.
Format: functional, cell-based
How it was run: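 Lewis lung carcinoma (LLTC) cells at 10^3 cells/well, 4-day continuous drug exposure, growth read by sulforhodamine assay. IC50 (nM) = concentration giving 50% of control cell number. Duplicate independent assays, CV ca. 25%.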
In the case of `CN(CCCNC(=O)c1cccc2cc3cccc(C(F)(F)F)c3nc12)CCCNC(=O)c1cccc2cc3cccc(C(F)(F)F)c3nc12`, the IC50 is reported as 39 nM.
`CN(CCCNC(=O)c1cccc2cc3cccc(Cl)c3nc12)CCCNC(=O)c1cccc2cc3cccc(Cl)c3nc12` showed an IC50 of 8 nM.
Work on `Cc1cccc2nc3c(C(=O)NCCCN(C)CCCNC(=O)c4cccc5cc6c(C)cccc6nc45)cccc3cc12` yielded an IC50 of 16 nM.
Work on `CN(CCCNC(=O)c1cccc2cc3ccc(Cl)cc3nc12)CCCNC(=O)c1cccc2cc3ccc(Cl)cc3nc12` yielded an IC50 of 13 nM.
Work on `CN(CCCNC(=O)c1cccc2cc3cccc(F)c3nc12)CCCNC(=O)c1cccc2cc3cccc(F)c3nc12` yielded an IC50 of 35 nM.
Compound `CN(CCCNC(=O)c1cccc2cc3ccccc3nc12)CCCNC(=O)c1cccc2cc3ccccc3nc12` has an IC50 of 30 nM.

The compounds below were run on Jurkat (assay: Ratio of inhibitory activity against doxorubicin resistant jurkat cells to inhibitory activity against wild type human jurkat cells). Conditions: not given.
Format: functional
How it was run: (§1)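 Wild-type Jurkat (JLC) and its amsacrine-resistant (JLA) or doxorubicin-resistant (JLD) sublines each seeded at 3.75 × 10^3 cells/well, 4 days with drug, sulforhodamine read-out. IC50 (nM) for 50% of control cell number; ratio = resistant-line IC50 divided by JLC IC50. Duplicate assays, CV ca. 25%.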
Compound `CN(CCCNC(=O)c1cccc2cc3cccc(C(F)(F)F)c3nc12)CCCNC(=O)c1cccc2cc3cccc(C(F)(F)F)c3nc12` has a Ratio of 1.1.
Work on `CN(CCCNC(=O)c1cccc2cc3cccc(Cl)c3nc12)CCCNC(=O)c1cccc2cc3cccc(Cl)c3nc12` yielded a Ratio of 1.
`Cc1cccc2nc3c(C(=O)NCCCN(C)CCCNC(=O)c4cccc5cc6c(C)cccc6nc45)cccc3cc12` showed a Ratio of 1.
Work on `CN(CCCNC(=O)c1cccc2cc3ccc(Cl)cc3nc12)CCCNC(=O)c1cccc2cc3ccc(Cl)cc3nc12` yielded a Ratio of 0.9.
For `CN(CCCNC(=O)c1cccc2cc3cccc(F)c3nc12)CCCNC(=O)c1cccc2cc3cccc(F)c3nc12`, the Ratio was 0.9.
Compound `CN(CCCNC(=O)c1cccc2cc3ccccc3nc12)CCCNC(=O)c1cccc2cc3ccccc3nc12` has a Ratio of 0.8.

These compounds were tested on Jurkat (assay: Ratio of inhibitory activity against amsacrine resistant jurkat cells to inhibitory activity against wild type human jurkat cells). Conditions: not given.
Format: functional
How it was run: as §1
In the case of `CN(CCCNC(=O)c1cccc2cc3cccc(C(F)(F)F)c3nc12)CCCNC(=O)c1cccc2cc3cccc(C(F)(F)F)c3nc12`, the Ratio is reported as 0.85.
`CN(CCCNC(=O)c1cccc2cc3cccc(Cl)c3nc12)CCCNC(=O)c1cccc2cc3cccc(Cl)c3nc12` gave a Ratio of 0.55.
Compound `Cc1cccc2nc3c(C(=O)NCCCN(C)CCCNC(=O)c4cccc5cc6c(C)cccc6nc45)cccc3cc12` has a Ratio of 0.7.
With `CN(CCCNC(=O)c1cccc2cc3ccc(Cl)cc3nc12)CCCNC(=O)c1cccc2cc3ccc(Cl)cc3nc12` the Ratio was 0.5.
`CN(CCCNC(=O)c1cccc2cc3cccc(F)c3nc12)CCCNC(=O)c1cccc2cc3cccc(F)c3nc12` gave a Ratio of 0.6.
For `CN(CCCNC(=O)c1cccc2cc3ccccc3nc12)CCCNC(=O)c1cccc2cc3ccccc3nc12`, the Ratio was 0.7.

These compounds were tested on HT-29 (assay: inhibitory activity against colon HT-29 cell line.). Conditions: Homo sapiens.
Format: functional
How it was run: (§2)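 Tested in the NCI human cell line panel. GI50 = drug concentration (nM) giving growth inhibition to 50% of controls; values below 10 nM were taken as 10 nM in calculations.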
Compound `CN(CCCNC(=O)c1cccc2cc3cccc(C(F)(F)F)c3nc12)CCCNC(=O)c1cccc2cc3cccc(C(F)(F)F)c3nc12` has a GI50 of 33 nM.
`CN(CCCNC(=O)c1cccc2cc3cccc(Cl)c3nc12)CCCNC(=O)c1cccc2cc3cccc(Cl)c3nc12` gave a GI50 of 31 nM.
`Cc1cccc2nc3c(C(=O)NCCCN(C)CCCNC(=O)c4cccc5cc6c(C)cccc6nc45)cccc3cc12` gave a GI50 of 60 nM.
With `CN(CCCNC(=O)c1cccc2cc3ccc(Cl)cc3nc12)CCCNC(=O)c1cccc2cc3ccc(Cl)cc3nc12` the GI50 was < 10 nM.
`CN(CCCNC(=O)c1cccc2cc3cccc(F)c3nc12)CCCNC(=O)c1cccc2cc3cccc(F)c3nc12` was tested, and the GI50 was < 10 nM.
`CN(CCCNC(=O)c1cccc2cc3ccccc3nc12)CCCNC(=O)c1cccc2cc3ccccc3nc12` was tested, and the GI50 was < 10 nM.

These compounds were tested on MCF7 (assay: inhibitory activity against multi drug resistant MCF cell line.). Conditions: Homo sapiens, in the assay text read “MCF7 cell line” for “multi drug resistant MCF cell line”.
Format: functional
How it was run: as §2
In the case of `CN(CCCNC(=O)c1cccc2cc3cccc(C(F)(F)F)c3nc12)CCCNC(=O)c1cccc2cc3cccc(C(F)(F)F)c3nc12`, the GI50 is reported as 79 nM.
`CN(CCCNC(=O)c1cccc2cc3cccc(Cl)c3nc12)CCCNC(=O)c1cccc2cc3cccc(Cl)c3nc12` showed a GI50 of 167 nM.
`Cc1cccc2nc3c(C(=O)NCCCN(C)CCCNC(=O)c4cccc5cc6c(C)cccc6nc45)cccc3cc12` gave a GI50 of 174 nM.
For `CN(CCCNC(=O)c1cccc2cc3ccc(Cl)cc3nc12)CCCNC(=O)c1cccc2cc3ccc(Cl)cc3nc12`, the GI50 was 13 nM.
With `CN(CCCNC(=O)c1cccc2cc3cccc(F)c3nc12)CCCNC(=O)c1cccc2cc3cccc(F)c3nc12` the GI50 was < 10 nM.
Work on `CN(CCCNC(=O)c1cccc2cc3ccccc3nc12)CCCNC(=O)c1cccc2cc3ccccc3nc12` yielded a GI50 of 24 nM.

The compounds below were run on CAKI-1 (assay: inhibitory activity against renal tumor […] cell line.). Conditions: Homo sapiens.
Format: functional
How it was run: as §2
Work on `CN(CCCNC(=O)c1cccc2cc3cccc(C(F)(F)F)c3nc12)CCCNC(=O)c1cccc2cc3cccc(C(F)(F)F)c3nc12` yielded a GI50 of 600 nM.
In the case of `CN(CCCNC(=O)c1cccc2cc3cccc(Cl)c3nc12)CCCNC(=O)c1cccc2cc3cccc(Cl)c3nc12`, the GI50 is reported as 95.9 nM.
With `Cc1cccc2nc3c(C(=O)NCCCN(C)CCCNC(=O)c4cccc5cc6c(C)cccc6nc45)cccc3cc12` the GI50 was 58 nM.
With `CN(CCCNC(=O)c1cccc2cc3ccc(Cl)cc3nc12)CCCNC(=O)c1cccc2cc3ccc(Cl)cc3nc12` the GI50 was < 10 nM.
With `CN(CCCNC(=O)c1cccc2cc3cccc(F)c3nc12)CCCNC(=O)c1cccc2cc3cccc(F)c3nc12` the GI50 was 34 nM.
For `CN(CCCNC(=O)c1cccc2cc3ccccc3nc12)CCCNC(=O)c1cccc2cc3ccccc3nc12`, the GI50 was 14 nM.

These compounds were tested on P388 (assay: Inhibitory activity against Murine […]). Conditions: Mus musculus.
Format: functional, cell-based
How it was run: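 Murine P388 leukemia cells seeded at 4.5 × 10^3 cells/well, cultured 3 days with drug; growth measured by [3H]TdR uptake. IC50 = drug concentration (nM) reducing cell number to 50% of controls. Independent assays in duplicate, CV ca. 25%.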
`CN(CCCNC(=O)c1cccc2cc3cccc(C(F)(F)F)c3nc12)CCCNC(=O)c1cccc2cc3cccc(C(F)(F)F)c3nc12` was tested, and the IC50 was 240 nM.
`CN(CCCNC(=O)c1cccc2cc3cccc(Cl)c3nc12)CCCNC(=O)c1cccc2cc3cccc(Cl)c3nc12` was tested, and the IC50 was 46 nM.
For `Cc1cccc2nc3c(C(=O)NCCCN(C)CCCNC(=O)c4cccc5cc6c(C)cccc6nc45)cccc3cc12`, the IC50 was 180 nM.
`CN(CCCNC(=O)c1cccc2cc3ccc(Cl)cc3nc12)CCCNC(=O)c1cccc2cc3ccc(Cl)cc3nc12` was tested, and the IC50 was 66 nM.
`CN(CCCNC(=O)c1cccc2cc3cccc(F)c3nc12)CCCNC(=O)c1cccc2cc3cccc(F)c3nc12` was tested, and the IC50 was 16 nM.
`CN(CCCNC(=O)c1cccc2cc3ccccc3nc12)CCCNC(=O)c1cccc2cc3ccccc3nc12` showed an IC50 of 130 nM.

Each compound was assayed on SK-OV-3 (assay: inhibitory activity against ovarian carcinoma SKOV3 cell line.). Conditions: Homo sapiens.
Format: functional
How it was run: as §2
Compound `CN(CCCNC(=O)c1cccc2cc3cccc(C(F)(F)F)c3nc12)CCCNC(=O)c1cccc2cc3cccc(C(F)(F)F)c3nc12` has a GI50 of 1260 nM.
`CN(CCCNC(=O)c1cccc2cc3cccc(Cl)c3nc12)CCCNC(=O)c1cccc2cc3cccc(Cl)c3nc12` was tested, and the GI50 was 12000 nM.
`Cc1cccc2nc3c(C(=O)NCCCN(C)CCCNC(=O)c4cccc5cc6c(C)cccc6nc45)cccc3cc12` was tested, and the GI50 was 594 nM.
`CN(CCCNC(=O)c1cccc2cc3ccc(Cl)cc3nc12)CCCNC(=O)c1cccc2cc3ccc(Cl)cc3nc12` gave a GI50 of 11000 nM.
`CN(CCCNC(=O)c1cccc2cc3cccc(F)c3nc12)CCCNC(=O)c1cccc2cc3cccc(F)c3nc12` showed a GI50 of 845 nM.
Compound `CN(CCCNC(=O)c1cccc2cc3ccccc3nc12)CCCNC(=O)c1cccc2cc3ccccc3nc12` has a GI50 of 8570 nM.

These compounds were tested on HCT-116 (assay: inhibitory activity against colon HCT116 cell line.). Conditions: Homo sapiens.
Format: functional
How it was run: as §2
With `CN(CCCNC(=O)c1cccc2cc3cccc(C(F)(F)F)c3nc12)CCCNC(=O)c1cccc2cc3cccc(C(F)(F)F)c3nc12` the GI50 was 32 nM.
`CN(CCCNC(=O)c1cccc2cc3cccc(Cl)c3nc12)CCCNC(=O)c1cccc2cc3cccc(Cl)c3nc12` was tested, and the GI50 was 14 nM.
With `Cc1cccc2nc3c(C(=O)NCCCN(C)CCCNC(=O)c4cccc5cc6c(C)cccc6nc45)cccc3cc12` the GI50 was 13 nM.
For `CN(CCCNC(=O)c1cccc2cc3ccc(Cl)cc3nc12)CCCNC(=O)c1cccc2cc3ccc(Cl)cc3nc12`, the GI50 was < 10 nM.
`CN(CCCNC(=O)c1cccc2cc3cccc(F)c3nc12)CCCNC(=O)c1cccc2cc3cccc(F)c3nc12` was tested, and the GI50 was < 10 nM.
With `CN(CCCNC(=O)c1cccc2cc3ccccc3nc12)CCCNC(=O)c1cccc2cc3ccccc3nc12` the GI50 was < 10 nM.

What follows are compounds tested on NCI/ADR-RES (assay: inhibitory activity against multi drug resistant NCI/ADR cell line.). Conditions: Homo sapiens.
Format: functional
How it was run: as §2
In the case of `CN(CCCNC(=O)c1cccc2cc3cccc(C(F)(F)F)c3nc12)CCCNC(=O)c1cccc2cc3cccc(C(F)(F)F)c3nc12`, the GI50 is reported as 1290 nM.
With `CN(CCCNC(=O)c1cccc2cc3cccc(Cl)c3nc12)CCCNC(=O)c1cccc2cc3cccc(Cl)c3nc12` the GI50 was 1200 nM.
Work on `Cc1cccc2nc3c(C(=O)NCCCN(C)CCCNC(=O)c4cccc5cc6c(C)cccc6nc45)cccc3cc12` yielded a GI50 of 1040 nM.
`CN(CCCNC(=O)c1cccc2cc3ccc(Cl)cc3nc12)CCCNC(=O)c1cccc2cc3ccc(Cl)cc3nc12` showed a GI50 of 274 nM.
In the case of `CN(CCCNC(=O)c1cccc2cc3cccc(F)c3nc12)CCCNC(=O)c1cccc2cc3cccc(F)c3nc12`, the GI50 is reported as 93 nM.
Compound `CN(CCCNC(=O)c1cccc2cc3ccccc3nc12)CCCNC(=O)c1cccc2cc3ccccc3nc12` has a GI50 of 408 nM.

These compounds were tested on Jurkat (assay: Concentration required to inhibit 50% growth of human Jurkat cells). Conditions: not given.
Format: functional, cell-based
How it was run: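 Jurkat leukemia (JLC) cells seeded at 3.75 × 10^3 cells/well and exposed to drug for 4 days; growth measured by sulforhodamine assay. IC50 = drug concentration (nM) reducing cell number to 50% of control cultures. Independent assays in duplicate, coefficients of variation ca. 25%.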
With `CN(CCCNC(=O)c1cccc2cc3cccc(C(F)(F)F)c3nc12)CCCNC(=O)c1cccc2cc3cccc(C(F)(F)F)c3nc12` the IC50 was 115 nM.
`CN(CCCNC(=O)c1cccc2cc3cccc(Cl)c3nc12)CCCNC(=O)c1cccc2cc3cccc(Cl)c3nc12` gave an IC50 of 33 nM.
With `Cc1cccc2nc3c(C(=O)NCCCN(C)CCCNC(=O)c4cccc5cc6c(C)cccc6nc45)cccc3cc12` the IC50 was 71 nM.
For `CN(CCCNC(=O)c1cccc2cc3ccc(Cl)cc3nc12)CCCNC(=O)c1cccc2cc3ccc(Cl)cc3nc12`, the IC50 was 51 nM.
`CN(CCCNC(=O)c1cccc2cc3cccc(F)c3nc12)CCCNC(=O)c1cccc2cc3cccc(F)c3nc12` showed an IC50 of 49 nM.
Work on `CN(CCCNC(=O)c1cccc2cc3ccccc3nc12)CCCNC(=O)c1cccc2cc3ccccc3nc12` yielded an IC50 of 110 nM.
